How the values were obtained:
CYP = CYP inhibition profile; type: in vitro ADME
GlyT1 = molecular target: T1, GlyT1 (Homo sapiens, UniProt P48067); assay: Enzyme kinetics of [14C]-glycine transport; type: biochemical; details: [14C]-glycine transport kinetics; 120 nM 12b in Fig. 3
T1 sequence (P48067 1-706): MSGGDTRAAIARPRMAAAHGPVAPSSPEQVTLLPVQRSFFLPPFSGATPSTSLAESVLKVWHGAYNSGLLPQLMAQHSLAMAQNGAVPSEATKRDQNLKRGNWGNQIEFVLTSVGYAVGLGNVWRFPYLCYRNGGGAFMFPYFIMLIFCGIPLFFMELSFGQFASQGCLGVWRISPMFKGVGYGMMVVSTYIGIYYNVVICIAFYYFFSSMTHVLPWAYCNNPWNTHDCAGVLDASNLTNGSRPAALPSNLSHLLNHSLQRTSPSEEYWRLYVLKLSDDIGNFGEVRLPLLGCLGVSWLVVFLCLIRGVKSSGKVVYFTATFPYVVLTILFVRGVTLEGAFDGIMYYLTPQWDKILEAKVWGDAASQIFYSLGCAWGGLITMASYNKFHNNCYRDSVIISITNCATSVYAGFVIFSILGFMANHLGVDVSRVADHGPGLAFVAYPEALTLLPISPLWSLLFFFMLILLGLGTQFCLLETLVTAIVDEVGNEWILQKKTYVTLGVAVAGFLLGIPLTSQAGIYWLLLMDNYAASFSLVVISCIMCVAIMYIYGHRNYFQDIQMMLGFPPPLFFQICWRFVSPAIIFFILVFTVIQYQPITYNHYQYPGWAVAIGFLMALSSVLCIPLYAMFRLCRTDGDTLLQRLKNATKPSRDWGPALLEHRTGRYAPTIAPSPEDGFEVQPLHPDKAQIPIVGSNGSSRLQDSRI
Method in brief: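 Saturation curves of [14C]-glycine transport were run with either vehicle or 120 nM test compound. Inhibition mode relative to glycine was assessed from an Eadie-Hoffstee plot of the transport data.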

IC50 (CYP)	Mechanism of GlyT1 inhibition with respect to glycine (GlyT1)	SMILES
> 10 µM	–	Cn1cnc(S(=O)(=O)N2CC3CCC(NC(=O)c4ccc(Cl)cc4Cl)C3C2)c1 (stereo not drawn) [Compound 12a]
–	competitively inhibits	Cn1cnc(S(=O)(=O)N2CC3CCC(NC(=O)c4ccccc4C(F)(F)F)C3C2)c1 (stereo not drawn) [Compound 12b]
> 10 µM	–	Cn1cnc(S(=O)(=O)N2CC(C(NC(=O)c3ccc(Cl)cc3Cl)c3ccccn3)C2)c1 (stereo not drawn) [Compound 27c]

Source: PMC3951244 (Bioorganic & medicinal chemistry letters, 2014)
